Data reported in ChEMBL document CHEMBL1146641, “Synthesis of 3-O-acyl/3-benzylidene/3-hydrazone/3-hydrazine/17-carboxyacryloyl ester derivatives of betulinic acid as anti-angiogenic agents” (Bioorg Med Chem Lett, 2004).
In brackets after ≈: the same amount, converted by molar mass.

What was measured:
ECV-304 [1] = test: Cytotoxic activity against ECV304 (human endothelial) cell line.; format: functional, cell-based
Procedure, shortened: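 1.5 × 10⁴ cells exposed 72 h to compounds in DMSO (final DMSO <0.1%) at 0.5–4 µg/mL, in triplicate wells. Viability read by MTT. Experiment repeated three times; mean IC50 (half-maximal cytotoxicity) reported.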

ECV-304 [2] = test: Inhibition of tube-like structure formation in ECV304 (human endothelial) cell line.; format: functional
[3] = Ratio of IC50 against DU145 prostate tumor cell line to IC50 of human endothelial ECV304 cell line; format: functional, ECV-304
Procedure, shortened: (§1)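 Endothelial selectivity ratio = IC50 on the tumor line / IC50 on ECV304. […] Wells in triplicate, experiments in triplicate, mean IC50 used. Ratio <10 rated low, 10–20 moderate, >20 high.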

[4] = Ratio of IC50 against HT-29 colon tumor cell line to IC50 of human endothelial ECV304 cell line; format: functional; procedure, shortened: as §1
[5] = Ratio of IC50 against L132 Lung tumor cell line to IC50 of human endothelial ECV304 cell line; format: functional; procedure, shortened: as §1
ECV-304 [6] = test: Ratio of IC50 against PA-1 ovary tumor cell line to IC50 of human endothelial ECV304 cell line; format: functional, Female gonad; procedure, shortened: as §1

SMILES	IC50 (ECV-304 [1])	Inhibition (ECV-304 [2])	ECS ratio [3]	ECS ratio [4]	ECS ratio [5]	ECS ratio (ECV-304 [6])
CC(C)[C@@H]1CC[C@]2(C(=O)O)CC[C@]3(C)C(CCC4[C@@]5(C)CCC(/N=C/c6ccc(F)cc6F)C(C)(C)C5CC[C@]43C)C12 (stereo not given in full)	2.4 µg/mL (≈ 4.12 µM)	48%	1.04	2.04	1.4	0.54
CC(C)[C@@H]1CC[C@]2(C(=O)O)CC[C@]3(C)C(CCC4[C@@]5(C)CC[C@H](OC(=O)c6ccccc6C(F)(F)F)C(C)(C)C5CC[C@]43C)C12 (stereo not given in full)	2.6 µg/mL (≈ 4.12 µM)		>1.5	3.84	1.5	>1.53
C=C(C)[C@@H]1CC[C@]2(C(=O)O)CC[C@]3(C)C(CCC4[C@@]5(C)CC[C@H](OC(=O)Cc6cc(OC)ccc6OC)C(C)(C)C5CC[C@]43C)C12 (stereo not given in full)	1.8 µg/mL (≈ 2.84 µM)		0.55	>5.6	2.5	
CC(C)[C@@H]1CC[C@]2(C(=O)O)CC[C@]3(C)C(CCC4[C@@]5(C)CC/C(=N\Nc6ccccc6)C(C)(C)C5CC[C@]43C)C12 (stereo not given in full)	< 4 µg/mL					
CC(C)[C@@H]1CC[C@]2(C(=O)O)CC[C@]3(C)C(CCC4[C@@]5(C)CCC(/N=C/c6ccc(F)c(F)c6)C(C)(C)C5CC[C@]43C)C12 (stereo not given in full)	0.35 µg/mL (≈ 0.602 µM)	32%	6.2	11.4	7.1	3.7
CC(C)[C@@H]1CC[C@]2(C(=O)O)CC[C@]3(C)C(CCC4[C@@]5(C)CC[C@H](OC(=O)c6ccc(F)cc6F)C(C)(C)C5CC[C@]43C)C12 (stereo not given in full)	0.7 µg/mL (≈ 1.17 µM)	20%	3.5	2.4	1.5	2.3
C=C(C)[C@@H]1CC[C@]2(C(=O)O)CC[C@]3(C)[C@H](CC[C@@H]4[C@@]5(C)CC[C@H](O)C(C)(C)[C@@H]5CC[C@]43C)[C@@H]12 [BETULINIC ACID]	1.2 µg/mL (≈ 2.63 µM)		2.2		1	3.2
C=CC(=O)OC(=O)[C@]12CC[C@@H](C(C)C)C1C1CCC3[C@@]4(C)CC[C@H](O)C(C)(C)C4CC[C@@]3(C)[C@]1(C)CC2 (stereo not given in full)	2 µg/mL (≈ 3.9 µM)		>2	5	2	0.75
C=C(C)[C@@H]1CC[C@]2(C(=O)O)CC[C@]3(C)C(CCC4[C@@]5(C)CC[C@H](OC(=O)c6ccc(CCCCC)cc6)C(C)(C)C5CC[C@]43C)C12 (stereo not given in full)	1.9 µg/mL (≈ 3.01 µM)		1.05	1.84	3.1	>2.1
C=CC(=O)OC(=O)[C@]12CC[C@@H](C(=C)C)C1C1CCC3[C@@]4(C)CC[C@H](O)C(C)(C)C4CC[C@@]3(C)[C@]1(C)CC2 (stereo not given in full)	4 µg/mL (≈ 7.83 µM)		>2.5	2.5	0.43	>1
C=C(C)[C@@H]1CC[C@]2(C(=O)O)CC[C@]3(C)C(CCC4[C@@]5(C)CC[C@H](OC(=O)c6cccc(C(F)(F)F)c6)C(C)(C)C5CC[C@]43C)C12 (stereo not given in full)	0.9 µg/mL (≈ 1.43 µM)		>11.1	>11.1	3	>4.4
CC(C)[C@@H]1CC[C@]2(C(=O)O)CC[C@]3(C)C(CCC4[C@@]5(C)CC[C@H](O)C(C)(C)C5CC[C@]43C)C12 (stereo not given in full) [DIHYDROBETULINIC ACID]	< 4 µg/mL					
C=C(C)[C@@H]1CC[C@]2(C(=O)O)CC[C@]3(C)C(CCC4[C@@]5(C)CC/C(=N\Nc6ccccc6)C(C)(C)C5CC[C@]43C)C12 (stereo not given in full)	2.4 µg/mL (≈ 4.41 µM)		2.7	4.2	1.9	2.08
CC(C)[C@@H]1CC[C@]2(C(=O)O)CC[C@]3(C)C(CCC4[C@@]5(C)CC/C(=N\O)C(C)(C)C5CC[C@]43C)C12 (stereo not given in full)	< 4 µg/mL					
CC(C)[C@@H]1CC[C@]2(C(=O)O)CC[C@]3(C)C(CCC4[C@@]5(C)CCC(NNc6ccccc6)C(C)(C)C5CC[C@]43C)C12 (stereo not given in full)	0.5 µg/mL (≈ 0.911 µM)		19.8	3.5	1.6	7
C=C(C)[C@@H]1CC[C@]2(C(=O)O)CC[C@]3(C)C(CCC4[C@@]5(C)CC[C@H](OC(=O)c6ccc(CCCCCCC)cc6)C(C)(C)C5CC[C@]43C)C12 (stereo not given in full)	1.7 µg/mL (≈ 2.58 µM)		>5.8	>5.89	4.1	>2.3
COc1ccc(N/N=C2\CC[C@@]3(C)C(CC[C@]4(C)C3CCC3C5[C@H](C(C)C)CC[C@]5(C(=O)O)CC[C@]34C)C2(C)C)cc1 (stereo not given in full)	< 4 µg/mL					
CC(C)[C@@H]1CC[C@]2(C(=O)O)CC[C@]3(C)C(CCC4[C@@]5(C)CCC(=O)C(C)(C)C5CC[C@]43C)C12 (stereo not given in full)	< 4 µg/mL					
CC(C)[C@@H]1CC[C@]2(C(=O)O)CC[C@]3(C)C(CCC4[C@@]5(C)CC[C@H](OC(=O)c6cc(F)cc(F)c6)C(C)(C)C5CC[C@]43C)C12 (stereo not given in full)	0.7 µg/mL (≈ 1.17 µM)		4.5	>14.3	1.7	
COc1ccc(NNC2CC[C@@]3(C)C(CC[C@]4(C)C3CCC3C5[C@H](C(C)C)CC[C@]5(C(=O)O)CC[C@]34C)C2(C)C)cc1 (stereo not given in full)	0.4 µg/mL (≈ 0.691 µM)		21.1	0.87		
CC(C)[C@@H]1CC[C@]2(C(=O)O)CC[C@]3(C)C(CCC4[C@@]5(C)CCC(N)C(C)(C)C5CC[C@]43C)C12 (stereo not given in full)	< 4 µg/mL					
C=C(C)[C@@H]1CC[C@]2(C(=O)O)CC[C@]3(C)[C@H](CC[C@@H]4[C@@]5(C)CCC(=O)C(C)(C)[C@@H]5CC[C@]43C)[C@@H]12 [BETUNOLIC ACID]	< 4 µg/mL					
